Measurements of several laboratories.
Each line is one published result; the experiments were not run side by side.
Target: Phosphorylase b kinase gamma catalytic chain, skeletal muscle/heart isoform (PHKG1, Homo sapiens, UniProt Q16816)

Structure (SMILES) | read-out | technique | tested at | remaining binding
Nc1ncc2c(n1)-c1c([nH]c3ccc(C#CC4CC4)cc13)CCCC2 | binding | competition with immobilised ligand | 1 µM | 93%
CCC(=N\O)/C(C)=C/c1ccc(F)cc1 | cell-free assay | competition with immobilised ligand | 1 µM | 100%
c1cncc(-c2cccc(Nc3nccc(NC4CCCCC4)n3)c2)c1 | binding | competition with immobilised ligand | 10 µM | 75%
Cc1cnn2ncc(-c3ccnc(N(C)C)n3)c2c1 | binding | – | 1 µM | 85%
O=C(c1ccc(Nc2ncc(Cl)c(-c3cc4ccccc4s3)n2)cc1)N1CCC(N2CCCC2)CC1 | binding | competition with immobilised ligand | 1 µM | 54%
CCN1CCN(Cc2ccc(C(=O)Nc3ccc(C)c(Oc4ccc5c(c4)CC(=O)N5)c3)cc2C(F)(F)F)CC1 | binding | competition with immobilised ligand | 1 µM | 100%
CN(C)c1ncc(F)c(-c2cnn3ncccc23)n1 | binding | – | 1 µM | 100%
CO[C@H]1CC[C@H](CNc2ccc(S(=O)(=O)NC(=O)c3ccc(N4CCN(CC5=C(c6ccc(Cl)cc6)CC(C)(C)CC5)CC4)cc3Oc3cnc4[nH]ccc4c3)cc2[N+](=O)[O-])CC1 | cell-free assay | competition with immobilised ligand | 1 µM | 100%
Cc1cnc(Nc2ccc(C(=O)N3CCC(N4CCCC4)CC3)cc2)nc1-c1cc2ccccc2s1 | binding | competition with immobilised ligand | 1 µM | 54%
CC1CCCN1c1nccc(-c2cnn3ncccc23)n1 (stereo not shown) | binding | – | 1 µM | 100%
FC(F)(F)Oc1cccc(-c2cnc3ccc(-c4ccncc4)nn23)c1 | cell-free assay | competition with immobilised ligand | 5 µM | 43%
Cc1c(NC(=O)c2cc(C(N)=O)nc3cc(F)ccc23)c(C(F)(F)F)nn1Cc1ccc(C(C)(C)C)cc1 | cell-free assay | competition with immobilised ligand | 1 µM | 100%
O=C(Nc1c[nH]nc1C(=O)NC1CCNCC1)c1cc(F)cc(F)c1 | binding | competition with immobilised ligand | 1 µM | 93%
O=C(c1ccc(Nc2ncc(Cl)c(-c3ccc(Cl)s3)n2)cc1)N1CCC(N2CCCC2)CC1 | binding | competition with immobilised ligand | 1 µM | 85%
C[C@@H]1CCN(c2nccc(-c3cnn4ncccc34)n2)C1 | binding | – | 1 µM | 100%
COc1ccc2cc(OCC3(C(=O)O)CN(C(=O)c4ccc(F)cc4)C3)ccc2c1 | cell-free assay | competition with immobilised ligand | 1 µM | 100%
F[C@@H]1CCN(c2nccc(-c3cnn4ncccc34)n2)C1 | binding | – | 1 µM | 100%
C=CC(=O)N1CCC(C(=O)NCC(=O)N2CCN(c3nc(-c4cnc(N)nc4C(F)F)nc(N4CCOCC4)n3)CC2)CC1 | binding | competition with immobilised ligand | 1 µM | 100%
Cc1nc(N2CC[C@@H](O)C2)ncc1-c1cc(C(F)(F)F)cc2[nH]ncc12 | cell-free assay | competition with immobilised ligand | 1 µM | 81%
COc1ccnn2ncc(-c3ccnc(N(C)C)n3)c12 | binding | – | 1 µM | 100%
CCCOc1ccc([C@@H]2[C@@H](C(=O)O)[C@H](c3ccc4c(c3)OCO4)CN2CC(=O)Nc2c(CC)cccc2CC)cc1 | cell-free assay | competition with immobilised ligand | 1 µM | 97%
CNC(=O)[C@@H]1CC[C@@H](n2c(-c3ccc4cnccc4c3)nc3ccc(C(=O)NCc4cccc(C(N)=O)c4)cc32)C1 | binding | competition with immobilised ligand | 1 µM | 100%
